# pIC50, pKi: −log10 of the molar value.
# Experiments:
# [1] = biological target: Adrenergic receptor alpha; assay: Inhibitory activity by measuring its ability to displace [3H]WB-4101 from alpha-adrenergic receptor in rat brain; assay type: tissue-based
# [2] = biological target: T1, Gastrin/cholecystokinin type B receptor (Rattus norvegicus, UniProt P30553); assay: Inhibitory activity by measuring its ability to displace [3H]L-365260 from cholecystokinin receptor in rat brain; assay type: tissue-based
# T1 sequence (P30553 whole entry): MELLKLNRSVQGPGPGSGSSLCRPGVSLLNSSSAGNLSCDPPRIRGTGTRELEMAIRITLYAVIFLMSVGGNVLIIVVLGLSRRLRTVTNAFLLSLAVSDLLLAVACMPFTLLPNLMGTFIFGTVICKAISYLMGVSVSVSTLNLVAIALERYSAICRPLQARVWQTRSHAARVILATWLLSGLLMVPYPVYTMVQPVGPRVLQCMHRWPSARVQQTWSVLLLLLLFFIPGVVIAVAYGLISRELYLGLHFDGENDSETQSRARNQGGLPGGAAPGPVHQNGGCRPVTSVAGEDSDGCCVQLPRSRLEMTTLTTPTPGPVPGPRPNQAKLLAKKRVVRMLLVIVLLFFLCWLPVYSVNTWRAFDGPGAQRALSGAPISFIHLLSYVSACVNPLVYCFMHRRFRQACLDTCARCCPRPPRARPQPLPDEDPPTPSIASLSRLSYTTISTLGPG
# [3] = biological target: GABA-A receptor; anion channel; assay: Inhibitory activity at GABA A receptor, measured by the ability to displace [35S]TBPS from GABA A receptor in rat brain; assay type: tissue-based
# [4] = biological target: Translocator protein (Rattus norvegicus, UniProt P16257); assay: Binding affinity against mitochondrial DBI complex (peripheral benzodiazepine receptor) using primary cultures of glial cells
# Sequence of Translocator protein (P16257 whole entry, looked up): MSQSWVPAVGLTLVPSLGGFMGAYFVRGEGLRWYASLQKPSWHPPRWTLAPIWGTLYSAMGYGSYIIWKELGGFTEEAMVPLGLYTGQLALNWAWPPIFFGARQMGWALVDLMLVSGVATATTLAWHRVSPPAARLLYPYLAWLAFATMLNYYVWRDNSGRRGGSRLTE
# How it was run: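 Glia from cerebella of 8-day-old Sprague–Dawley rat pups, trypsin-dissociated and grown 14 days (~95% astroglia). Cells lysed in 50 mM Hepes pH 7.4, 4 μg protein per tube. Incubated with [3H]4'-chlorodiazepam and competitor for 90 min at 4 °C, then filtered. Nonspecific binding defined with 10 μM 4'-chlorodiazepam. Triplicate competition curves; IC50 by nonlinear regression, converted to Ki (Bylund–Yamamura).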
# [5] = biological target: Adrenergic receptor alpha; assay: Inhibitory activity by measuring its ability to displace [3H]clonidine from alpha-adrenergic receptor in rat brain; assay type: tissue-based
# [6] = Inhibitory activity by measuring its ability to displace [3H]glycine from glycine receptor in rat brain; assay type: tissue-based
# [7] = biological target: GABA-A receptor; anion channel; assay: Inhibitory activity at GABA A receptor, measured by the ability to displace [3H]flumazenil from GABA A receptor in rat brain; assay type: tissue-based
# [8] = biological target: Adrenergic receptor beta (Rattus norvegicus, UniProt P18090+P10608+P26255); assay: Inhibitory activity by measuring its ability to displace [125I]pindolol from beta-adrenergic receptor in rat brain; assay type: tissue-based
# [9] = Tested for inhibitory activity by measuring its ability to displace [3H]AMPA from glutamate (non-NMDA) receptor in rat brain; assay type: tissue-based
# [10] = Inhibitory activity by measuring its ability to displace [3H]spiperone from dopamine or serotonin 5-HT-1 receptors in rat brain; assay type: tissue-based
# [11] = biological target: GABA-A receptor; anion channel; assay: Inhibitory activity at GABA A receptor, measured by the ability to displace [3H]GABA from GABA A receptor in rat brain; assay type: tissue-based
# [12] = Inhibitory activity at GABA B receptor, measured by the ability to displace [3H]baclofen from GABA B receptor in rat brain; assay type: tissue-based
# [13] = biological target: Glutamate NMDA receptor; assay: Inhibitory activity by measuring its ability to displace [3H]-MK-801 from glutamate(NMDA) receptor in rat brain; assay type: tissue-based
# [14] = biological target: GABA-A receptor; anion channel; assay: Inhibitory activity at GABA A receptor, measured by the ability to displace [3H]zolpidem from GABA A receptor in rat brain; assay type: tissue-based
# [15] = biological target: Cannabinoid receptor 1 (Rattus norvegicus, UniProt P20272); assay: Inhibitory activity, measured by displacement [3H]CP-55940 from cannabinoid receptor (CB1) in rat brain; assay type: tissue-based
# Sequence of Cannabinoid receptor 1 (P20272 whole entry): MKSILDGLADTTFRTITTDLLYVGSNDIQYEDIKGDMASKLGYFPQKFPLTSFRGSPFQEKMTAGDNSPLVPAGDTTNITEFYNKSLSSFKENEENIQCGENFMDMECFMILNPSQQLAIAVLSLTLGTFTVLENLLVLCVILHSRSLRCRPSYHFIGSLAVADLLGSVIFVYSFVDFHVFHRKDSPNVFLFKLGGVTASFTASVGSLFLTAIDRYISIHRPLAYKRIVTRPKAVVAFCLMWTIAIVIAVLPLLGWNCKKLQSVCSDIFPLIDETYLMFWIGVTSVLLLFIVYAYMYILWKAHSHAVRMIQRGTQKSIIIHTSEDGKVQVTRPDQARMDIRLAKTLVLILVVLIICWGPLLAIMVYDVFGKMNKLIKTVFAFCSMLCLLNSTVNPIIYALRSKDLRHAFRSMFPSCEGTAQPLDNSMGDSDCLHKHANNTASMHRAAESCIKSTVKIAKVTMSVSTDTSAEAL
SMILES,IC50 [1],pIC50 [2],pIC50 [3],pKi [4],IC50 [5],pIC50 [6],pIC50 [7],IC50 [8],pIC50 [9],pIC50 [10],pIC50 [11],pIC50 [12],pIC50 [13],pIC50 [14],pIC50 [15]
CCCN(CCC)C(=O)Cc1c(-c2ccccc2)[nH]c2c(F)cccc12,> 1000 nM,< 6.00,< 6.00,6.68,> 1000 nM,< 6.00,< 6.00,> 1000 nM,< 6.00,< 6.00,< 6.00,< 6.00,< 6.00,< 6.00,< 6.00
CCCN(CCC)C(=O)Cc1c(-c2ccc(C)cc2)[nH]c2ccc(C)cc12,> 1000 nM,< 6.00,< 6.00,7.18,> 1000 nM,< 6.00,< 6.00,> 1000 nM,< 6.00,< 6.00,< 6.00,< 6.00,< 6.00,< 6.00,< 6.00
CN(C)C(=O)Cc1c(-c2ccccc2)[nH]c2ccccc12,> 1000 nM,< 6.00,< 6.00,6.77,> 1000 nM,< 6.00,< 6.00,> 1000 nM,< 6.00,< 6.00,< 6.00,< 6.00,< 6.00,< 6.00,< 6.00
CCN(CC)C(=O)Cc1c(-c2ccccc2)[nH]c2ccccc12,> 1000 nM,< 6.00,< 6.00,6.81,> 1000 nM,< 6.00,< 6.00,> 1000 nM,< 6.00,< 6.00,< 6.00,< 6.00,< 6.00,< 6.00,< 6.00
O=C(Cc1c(-c2ccccc2)[nH]c2ccccc12)N1CCCC1,> 1000 nM,< 6.00,< 6.00,6.47,> 1000 nM,< 6.00,< 6.00,> 1000 nM,< 6.00,< 6.00,< 6.00,< 6.00,< 6.00,< 6.00,< 6.00
O=C(Cc1c(-c2ccc(F)cc2)[nH]c2ccccc12)Nc1ccccc1Br,> 1000 nM,< 6.00,< 6.00,6.32,> 1000 nM,< 6.00,< 6.00,> 1000 nM,< 6.00,< 6.00,< 6.00,< 6.00,< 6.00,< 6.00,< 6.00
CCCN(CCC)C(=O)C(C)c1c(-c2ccc(Cl)cc2)[nH]c2ccccc12 (stereo not given),> 1000 nM,< 6.00,< 6.00,6.10,> 1000 nM,< 6.00,< 6.00,> 1000 nM,< 6.00,< 6.00,< 6.00,< 6.00,< 6.00,< 6.00,< 6.00
Cc1ccc(-c2[nH]c3ccc(C)cc3c2CC(=O)N(C)C)cc1,> 1000 nM,< 6.00,< 6.00,6.82,> 1000 nM,< 6.00,< 6.00,> 1000 nM,< 6.00,< 6.00,< 6.00,< 6.00,< 6.00,< 6.00,< 6.00

# Source: ChEMBL document CHEMBL1126834, “Chemistry, binding affinities, and behavioral properties of a new class of "antineophobic" mitochondrial DBI receptor complex (mDRC) ligands” (J Med Chem, 1993)
